In brackets after ≈: the same amount, converted by molar mass.
Columns and labels:
Details in all cases: Neutrophil
[1] = Antiinflammatory activity against human neutrophils assessed as inhibition of fMLP/CB-induced superoxide anion generation; format: functional, cell-based
In short: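 Neutrophils (6 × 10^5/mL, dextran/Ficoll-isolated from healthy adults) with 0.5 mg/mL ferricytochrome c and 1 mM Ca2+, 2 min at 37 °C, compound or DMSO 5 min, cytochalasin B (1 µg/mL) 3 min, then fMLP 100 nM 10 min. SOD-inhibitable (100 U/mL) cytochrome c reduction at 550 nm, extinction coefficient 21.1/mM/10 mm; n = 4, mean ± SEM.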

[2] = Antiinflammatory activity against human neutrophils assessed as inhibition of fMLP/CB-induced elastase release at 10 ug/ml; format: functional
In short: (§1)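 Human neutrophils from healthy adult volunteers' venous blood, isolated by dextran sedimentation, Ficoll Hypaque gradient and hypotonic erythrocyte lysis, held in Ca2+-free HBSS pH 7.4 at 4 °C. Cells (6 × 10^5/mL) with MeO-Suc-Ala-Ala-Pro-Val-p-nitroanilide (100 µM) equilibrated 2 min at 37 °C, compound 5 min, then fMLP (100 nM)/cytochalasin B (0.5 µg/mL). A405 monitored continuously; n = 4, mean ± SEM.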

[3] = Antiinflammatory activity against human neutrophils assessed as inhibition of fMLP/CB-induced elastase release; format: functional, cell-based; in short: as §1

SMILES	IC50 [1] [µg/mL]	inhibition at 10 µg/mL [2] [%]	IC50 [3] [µg/mL]
COc1cc2ccc(=O)oc2cc1OC [SCOPARONE]	8.25 (≈ 40 µM)	43.1	
CC(=O)/C=C/C=C/C(=O)NCC(C)C	4.2 (≈ 21.5 µM)		6.2 (≈ 31.8 µM)
c1cc2c(cc1[C@H]1OC[C@H]3[C@@H]1CO[C@@H]3c1ccc3c(c1)OCO3)OCO2 [SESAMIN]	4.3 (≈ 12.1 µM)		1.38 (≈ 3.89 µM)
COc1c2ccoc2nc2c(OC)cccc12 [GAMMA-FAGARINE]	7.17 (≈ 31.3 µM)	19.1	
c1ccc2c(c1)[I+]c1ccccc1-2 [DIPHENYLENEIODONIUM]	0.54		
COc1ccc(CCN(C)C(=O)/C=C/c2ccc(O)cc2)cc1 [AILANTHAMIDE]	3.71 (≈ 11.9 µM)		4.23 (≈ 13.6 µM)
O=C1OC[C@H](Cc2ccc3c(c2)OCO3)[C@H]1Cc1ccc2c(c1)OCO2 [HINOKININ]	0.6 (≈ 1.69 µM)	24.7	
COc1c(O)ccc2c1cnc1c3cc4c(cc3ccc21)OCO4 [DECARINE]	1.29 (≈ 4.04 µM)		1.94 (≈ 6.08 µM)
COc1cc(C(=O)C(CO)c2ccc(O)c(OC)c2)ccc1O (configuration not stated) [EVOFOLIN B]	5.34 (≈ 16.8 µM)		6.15 (≈ 19.3 µM)
COc1ccc(CCN(C)C(=O)c2ccccc2)cc1	8.49 (≈ 31.5 µM)		7.48 (≈ 27.8 µM)
CC1(C)C=Cc2cc3ccc(=O)oc3cc2O1 [XANTHYLETIN]	4.1 (≈ 18 µM)		5.53 (≈ 24.2 µM)
O=S(=O)(F)Cc1ccccc1 [PHENYLMETHYLSULFONYLFLUORIDE]			35.2 (≈ 202 µM)

Reference: ChEMBL document CHEMBL1151815, “Amides and benzenoids from Zanthoxylum ailanthoides with inhibitory activity on superoxide generation and elastase release by neutrophils” (J Nat Prod, 2009)
